Measured values published in EPA's CvTdb concentration-time database.
Several values for one entry are separate records, joined by “and”; a condition that tells them apart may be missing. Identical values can stand only once.

Columns and labels:
rat [1] = experiment: concentration in urine after dosing; details: dosed: benzo[a]pyrene, 200 mg/kg, iv, male, LIO
rat [2] = experiment: concentration in feces after dosing; details: dosed: benzo[a]pyrene, 200 mg/kg, iv, male, LIO
Rat [3] = experiment: concentration in blood after dosing; negative times count back from the end of exposure; details: dosed: 1,2-dichloroethane, inhalation, duration: 6 hr, Male, F344
rat [4] = experiment: as above; details: inhalation
dog = experiment: concentration in blood after dosing; negative times count back from the end of exposure; details: dosed: tetrachloroethylene, inhalation, duration: 4 hr, male, beagle
In short: (§1)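 Data points giving concentration or amount against time came from published in vivo toxicokinetic studies and from two structured collections. PubMed searching, classifier screening and manual review located the studies. Most points were digitised from plot screenshots using WebPlotDigitizer, the rest were copied from tables, and all keep their reported units.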

human = experiment: as above; details: dosed: tetrachloroethylene, 144 ppm, inhalation, duration: 4 hr, male
In short: as §1

rat [5] = experiment: concentration in expired air after dosing; details: inhalation, duration: 6 hr
rat [6] = experiment: concentration in expired air after dosing; details: dosed: hexachloroethane, 53.3 ppm, inhalation, duration: 6 hr
rat [7] = experiment: concentration in lung after dosing; details: dosed: benzo[a]pyrene, inhalation, duration: 4 hr, F344
rat [8] = experiment: concentration in plasma after dosing; details: dosed: benzo[a]pyrene, inhalation, duration: 4 hr, F344

Oc1ccc2ccc3c4ccccc4cc4ccc1c2c43 [3-OH-BP]
Details	concentration in feces, rat [2] [µg/kg]	concentration in urine, rat [1] [µg/kg]
24 h	6.9	3.9
48 h	9.9	5.4
72 h	8.9	6.2
96 h	9.6	5
120 h	7.7	4.2
144 h	9.1	2.6
168 h	8.4	2.6
192 h	4	2.5
216 h	3.3	2.8
240 h	3.2	2.7
264 h	3.1	2.5
288 h	2.5	2.6
312 h	2.5	2.5
336 h	2.3	2.2
360 h	2.3	2.5

ClCCCl [1,2-dichloroethane]
concentration in blood [ng/mL], Rat [3]
Details	50 ppm	250 ppm
0.1443 h	815	24500
0.2313 h	664	–
0.2438 h	–	19700
0.3184 h	495	–
0.3308 h	–	15800
0.4925 h	239	12300
0.7413 h	131	8050
0.99 h	–	5340
1.488 h	–	1940
1.973 h	–	664
2.993 h	–	124
295 s	962	26800

concentration in blood, Rat [3], during exposure
Details	-18 s	-5.515 h	-5.005 h	-4.01 h	-3.015 h	-3.002 h
50 ppm	1360 ng/mL	476 ng/mL	926 ng/mL	1340 ng/mL	–	1340 ng/mL
250 ppm	30800 ng/mL	5840 ng/mL and 6640 ng/mL	11700 ng/mL	23600 ng/mL	29300 ng/mL	–

rat [4], dosed: 1,2-dichloroethane, duration: 6 hr, male
Details	concentration in blood [ng/mL]
-5.75 h, 200 ppm, Fischer-344, during exposure	768
-5.5 h, 200 ppm, Fischer-344, during exposure	1320
-5 h, 200 ppm, Fischer-344, during exposure	1920
-3 h, 200 ppm, Fischer-344, during exposure	3170
0 h, 200 ppm, Fischer-344	2940
0.1607 h, 150 ppm, Osborne-Mendel	3870
0.2398 h, 150 ppm, Osborne-Mendel	2830
0.25 h, 200 ppm, Fischer-344	851
0.3387 h, 150 ppm, Osborne-Mendel	2010
0.4969 h, 150 ppm, Osborne-Mendel	1320
0.665 h, 150 ppm, Osborne-Mendel	670
0.9913 h, 150 ppm, Osborne-Mendel	708
1.328 h, 150 ppm, Osborne-Mendel	279
258 s, 150 ppm, Osborne-Mendel	5010

rat [4], dosed: 1,2-dichloroethane, 150 ppm, duration: 6 hr, male, Osborne-Mendel, during exposure
Details	concentration in blood [ng/mL]
-27 s	9390
-5.001 h	5160
-3.34 h	8640
-2.005 h	8290

ClC(Cl)=C(Cl)Cl [tetrachloroethylene]
Details	concentration in blood [ng/mL]
dog, 2.446 h, 142 ppm	696
dog, 2.79 h, 72 ppm	345
dog, 18.14 h, 72 ppm	371
dog, 18.34 h, 142 ppm	848
dog, 42.06 h, 72 ppm	352
dog, 42.32 h, 142 ppm	798
dog, 67.19 h, 72 ppm	315
dog, 67.21 h, 142 ppm	681
dog, 91.19 h, 72 ppm	262
dog, 92.53 h, 142 ppm	603
dog, 139.29 h, 72 ppm	166
dog, 139.47 h, 142 ppm	405
dog, 163.11 h, 72 ppm	135
dog, 163.12 h, 142 ppm	314
human, -0.3835 h, during exposure	484

dog, during exposure
Details	concentration in blood [ng/mL]
-227 s, 72 ppm	200
-0.3342 h, 142 ppm	516

human
Details	concentration in blood [ng/mL]
2.478 h	601
18.43 h	752
42.35 h	705
67.23 h	618
92.18 h	515
139.2 h	334
163.09 h	271

ClC(Cl)(Cl)C(Cl)(Cl)Cl [hexachloroethane]
rat [5], dosed: hexachloroethane, 53.3 ppm
Details	concentration in expired air [ng/mL]
0.2509 h	96.3
0.7326 h	55.5
0.9876 h	48.8
1.498 h	49.2
2.489 h	27.8
2.985 h	19.8
4.983 h	15.7
5.975 h	15.4
7.986 h	7.51
8.978 h	6.78
9.998 h	5.85

rat [6]
Details	concentration in expired air [ng/mL]
0.8034 h	73.1
0.9876 h	51.1
1.653 h	36.3
1.979 h	26.3
2.489 h	24.2
3.509 h	17.9
4.983 h	10.9
5.989 h	10.1
7.236 h	9.9
7.986 h	8.23
8.978 h	7.36
9.998 h	6.12
29.5 min	79.4

ClCC(Cl)(Cl)Cl [1,1,1,2-tetrachloroethane]
rat [5], dosed: 1,1,1,2-tetrachloroethane, 352 ppm
Details	concentration in expired air [ng/mL]
0.2586 h	89.8
0.5066 h	97.9
0.7323 h	90.1
0.7758 h	98.6
1.001 h	79.1
1.012 h	83.8
1.506 h	67.5
1.507 h	72.8
2.766 h	65.7
3.982 h	62.9
4.003 h	52
4.477 h	59.7
5.5 h	58.8
6.5 h	46.7
6.511 h	41.4
6.995 h	40.1
7.007 h	49.3
7.986 h	39.2
7.995 h	32.7
8.987 h	36.6
8.997 h	31
9.986 h	27
9.987 h	29.5

Oc1ccc2ccc3c4ccccc4cc4ccc1c2c43 [3-hydroxy benzo[a]pyrene]
Details	concentration in lung, 0.05 h [ng/mL]	concentration in lung, 1 h [ng/mL]	concentration in lung, 2 h [ng/mL]	concentration in lung, 4 h [ng/mL]	concentration in plasma, 0.5 h [ng/mL]	concentration in plasma, 1 h [ng/mL]	concentration in plasma, 2 h [ng/mL]	concentration in plasma, 4 h [ng/mL]
rat [7], 0.1 mg/m^3, female	0.389	3.61	0.814	0.209	–	–	–	–
rat [7], 0.1 mg/m^3, male	0.29	2.87	1.21	0.154	–	–	–	–
rat [7], 1 mg/m^3, female	11.8	15.5	14.6	1.6	–	–	–	–
rat [7], 1 mg/m^3, male	5.1	16.6	5.12	3	–	–	–	–
rat [7], 2.5 mg/m^3, female	23.9	52.2	12.3	1.49	–	–	–	–
rat [7], 2.5 mg/m^3, male	21.7	48.1	8.15	3.18	–	–	–	–
rat [8], 0.1 mg/m^3, female	–	–	–	–	0.174	0.689	0.344	0.0192
rat [8], 0.1 mg/m^3, male	–	–	–	–	0.301	0.905	0.305	0.0316
rat [8], 1 mg/m^3, female	–	–	–	–	0.399	7	0.356	0.00793
rat [8], 1 mg/m^3, male	–	–	–	–	0.606	8.58	0.97	0.00272
rat [8], 2.5 mg/m^3, female	–	–	–	–	5.8	34.5	6.62	0.324
rat [8], 2.5 mg/m^3, male	–	–	–	–	5.6	33.1	7.14	0.363

CCCCCCCCC [nonane]
rat [4], dosed: nonane, duration: 4 hr
Details	concentration in blood [µg/g]
-83 s, 100 ppm, Fischer-344, during exposure	0.892
-71 s, 500 ppm, Fischer-344, during exposure	4.34
-56 s, 1000 ppm, Fischer-344, during exposure	16.8
-3.501 h, 500 ppm, Fischer-344, during exposure	2.02
-3.496 h, 1000 ppm, Fischer-344, during exposure	7.04
-3.494 h, 100 ppm, Fischer-344, during exposure	0.434
-3.003 h, 100 ppm, Fischer-344, during exposure	0.523
-2.994 h, 1000 ppm, Fischer-344, during exposure	6.96
-2.988 h, 500 ppm, Fischer-344, during exposure	2.21
-2.014 h, 1000 ppm, Fischer-344, during exposure	15.4
-2.009 h, 100 ppm, Fischer-344, during exposure	0.518
-2.007 h, 500 ppm, Fischer-344, during exposure	3.72
-1.02 h, 1000 ppm, Fischer-344, during exposure	17.2
-1.016 h, 100 ppm, Fischer-344, during exposure	0.672
-1.013 h, 500 ppm, Fischer-344, during exposure	3.57
0.1362 h, 1000 ppm, Fischer-344	11
0.1413 h, 100 ppm, Fischer-344	0.367
0.1425 h, 500 ppm, Fischer-344	2.81
0.2276 h, 100 ppm, Fischer-344	0.309
0.2331 h, 1000 ppm, Fischer-344	9.37
0.2405 h, 500 ppm, Fischer-344	1.93
0.4818 h, 1000 ppm, Fischer-344	5.11
0.4859 h, 100 ppm, Fischer-344	0.209
0.4867 h, 500 ppm, Fischer-344	1.77
0.9803 h, 500 ppm, Fischer-344	1.17
0.9804 h, 100 ppm, Fischer-344	0.115
0.9849 h, 1000 ppm, Fischer-344	4.34
1.969 h, 100 ppm, Fischer-344	0.0382
1.99 h, 500 ppm, Fischer-344	0.41
1.992 h, 1000 ppm, Fischer-344	2.37
2.984 h, 500 ppm, Fischer-344	0.368
2.985 h, 100 ppm, Fischer-344	0.0308
2.999 h, 1000 ppm, Fischer-344	1.47
3.992 h, 100 ppm, Fischer-344	0.0196
3.997 h, 1000 ppm, Fischer-344	0.691
4.002 h, 500 ppm, Fischer-344	0.255
198 s, 100 ppm, Fischer-344	0.432
217 s, 1000 ppm, Fischer-344	13.7
239 s, 500 ppm, Fischer-344	3.73
